Two molecules from ChEMBL document CHEMBL1153436, “2-Pyridyl P1'-substituted symmetry-based human immunodeficiency virus protease inhibitors (A-792611 and A-790742) with potential for convenient dosing and reduced side effects” (J Med Chem, 2009) can be followed below.

Structures are written as SMILES.

The test system of series [1] is Human immunodeficiency virus 1. Nature of the series: Antiviral activity against wild-type HIV1 pNL4-3 infected in human MT4 cells after 5 days by MTT assay in presence of 50% human serum. The series is classed as functional, organism-based. The settings on record: Human immunodeficiency virus 1, MT4, 120 h. On the technique in general: Tetrazolium assays rely on reduction of a dye to a coloured formazan, in cell work by metabolically active cells.

Series [2] relates to Human immunodeficiency virus 1. Description: Fold resistance, ratio of EC50 for HIV1 bearing protease gene with A17 mutation to EC50 for wild-type HIV1 pNL4-3. In kind it is functional. The gist of the method:
(§1)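 HIV-1 A17 mutant clone carrying protease mutations L10F, V32I, M46I, I47V, Q58E and I84V, generated by in vitro serial passage under LPV/RTV. EC50 was determined in MT-4 cells. Wild-type reference strain was HIV-1 pNL4-3.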

Series [3] deals with Serum. Nature of the series: Drug level in Gunn rat serum at 100 mg/kg coadministered with ritonavir measured on day 2. In kind it is ADME, organism-based. Also on record: dose 100 mg/kg. Conditions: in vivo. The gist of the method: (§2)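 Gunn rats (n = 8-10 per arm) dosed orally with compound in 5% ethanol/95% propylene glycol with p-toluenesulfonic acid, together with 50 mg/kg RTV. Plasma was sampled 4 h after the first and second doses. Drug was measured by HPLC and bilirubin […]. Change in bilirubin (mg/dL) reported as mean with SD.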

The subject of series [4] is Rattus norvegicus. Description: Toxicity in Gunn rat assessed as unconjugated-bilirubin level at 100 mg/kg coadministered with ritonavir measured on day 1. The series is classed as organism-based. Also on record: dose 100 mg/kg. Conditions: in vivo. Summed up:
as §2

Series [5] deals with Human immunodeficiency virus 1. Nature of the series: Antiviral activity against HIV1 bearing protease gene with A17 mutation infected in human MT4 cells after 5 days by MTT assay. In kind it is functional, organism-based. The settings on record: Human immunodeficiency virus 1, MT4, 120 h. Summed up:
as §1

In series [6] the test system is Rattus norvegicus. Nature of the series: Toxicity in Gunn rat assessed as unconjugated-bilirubin level at 100 mg/kg coadministered with ritonavir measured on day 2. Details: dose 100 mg/kg. The settings on record: in vivo. The series is classed as organism-based. The gist of the method: as §2
Series [7] has as its system Serum. Nature of the series: Drug level in Gunn rat serum at 100 mg/kg coadministered with ritonavir measured on day 1. The series is classed as ADME, organism-based. Conditions: in vivo. Also on record: dose 100 mg/kg. The gist of the method:
as §2

In series [8] the test system is Rattus norvegicus. Nature of the series: Toxicity in po dosed Gunn rat assessed as hyperbilirubinemia. The settings on record: in vivo. The series is classed as organism-based. Summed up:
as §2

For series [9], the system named is Human immunodeficiency virus 1. Description: Antiviral activity against wild-type HIV1 pNL4-3 infected in human MT4 cells after 5 days by MTT assay. The series is classed as functional, organism-based. Conditions: Human immunodeficiency virus 1, MT4, 120 h.
Series [10] in a line: AUC in dog at 5 mg/kg, po. In kind it is ADME, organism-based, Canis lupus familiaris. Also on record: dose 5 mg/kg, route oral. The settings on record: plasma. Summed up:
(§3)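 Male and female beagle dogs (n = 3) given oral gavage doses formulated as 5 mg/mL solutions in 5% dextrose with 20% ethanol, 30% propylene glycol and methanesulfonic acid, alone or with RTV (2.5 or 5 mg/kg). Plasma was taken at 12 time points over 12 h, extracted with ethyl acetate/hexane and analysed by reversed-phase HPLC with internal standard. AUC in µg·h/mL; Cmax and C12h in µg/mL.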

The nature of series [11]: AUC in dog at 2.5 mg/kg. In kind it is ADME, organism-based, Canis lupus familiaris. Also on record: dose 2.5 mg/kg. Conditions: plasma. The gist of the method:
as §3

With `COC(=O)N[C@H](C(=O)NN(Cc1ccc(-c2ccccn2)cc1)C[C@H](O)[C@H](Cc1ccccc1)NC(=O)[C@@H](N1CCN(Cc2cccc(C)n2)C1=O)C(C)(C)C)C(C)(C)C`, the EC50 – broadly, the concentration giving half of the maximal effect – in series [1] was 30 nM; in [5], 17 nM; in series [9] it was 2 nM. The “Ratio EC50” value in series [2] is listed as 9. The values for the Drug uptake in [3] and in [7] were 8.88 µg/mL and 8.87 µg/mL, respectively. Also, the Activity was 0.536 mg/dL in [4], 0.685 mg/dL in [6] and “Toxic” in series [8].
With `CC(C)c1nc(CN(C)C(=O)N[C@H](C(=O)N[C@@H](Cc2ccccc2)C[C@H](O)[C@H](Cc2ccccc2)NC(=O)OCc2cncs2)C(C)C)cs1` [RITONAVIR], the area under the curve (AUC) (usually concentration integrated over time) in series [10] came to 8800 ng·h/mL; in series [11] it was 1560 ng·h/mL.
